The source of these data is ChEMBL document CHEMBL1128451, “Synthesis and anti-DNA viral activities in vitro of certain 2,4-disubstituted-7-(2-deoxy-2-fluoro-beta-D-arabinofuranosyl)pyrrolo[2,3-d d pyrimidine nucleosides” (J Med Chem, 1995).

In brackets after ≈: the same amount, converted by molar mass.

Data set [1] can be described thus: Anti viral activity against 2.2.15 cells (concentration required to reduce the log phase cell growth by 50%). It counts as cell-based. The following applies: human, 2.2.15 cells (HepG2-derived); read-out: TC50 (the source's name). In outline: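 Growing 2.2.15/HepG2 cells at 1.7×10^4/well, subconfluent on collagen-coated plates, given compound dilutions in quadruplicate. Drug medium refreshed every second day. Proliferation read on days 0, 4, 8 and 12; TC50 is the concentration giving 50% inhibition of proliferation after 12 days' exposure. Mean of three or more experiments.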

The test system of data set [2] is MRC5. Nature of the data set: Anti HCMV (human cytomegalovirus) activity in MRC-5 cells infected with […] strain of HCMV (plaque reduction assay). The data set is classed as functional, cell-based.
Data set [3] in a line: Visual cytotoxicity of stationary MRC-5 cells, median toxic concentration is evaluated by anti HCMV plaque reduction assay performed in MRC-5 cells using the AD169 strain of HCMV. The data set is classed as cell-based, MRC5. The following applies: human, read-out: TC50 (the source's name). In outline:
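Stationary uninfected MRC-5 cells scored visually for cytotoxicity from 0 (none at 20-fold magnification) to 4 (cell sheet nearly destroyed); median toxic concentration reported.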
On the technique in general: Plaque reduction counts the foci of infection that form in a cell layer.

For data set [4], the system named is Vero. Nature of the data set: Ability to inhibit the Cytopathic effect of HSV-1 in vero cells. It counts as functional, cell-based. The settings on record: Chlorocebus sabaeus. On the technique in general: Damage to the host cells serves as the signal in cytopathic effect assays.
The subject of data set [5] is Vero. Put plainly: Ability to inhibit the Cytopathic effect of HSV-2 in vero cells. The following applies: Chlorocebus sabaeus. It counts as functional, cell-based.
The test system of data set [6] is HepG2. Nature of the data set: Ability to inhibit the episomal HBV-DNA in 2.2.15 cells. It counts as functional, cell-based. The settings on record: Homo sapiens.
Data set [7] deals with HFF. Nature of the data set: Plaque reduction and cytotoxicity performed in HFF cell line Hs 68. It counts as functional, cell-based. The following applies: Homo sapiens.
Data set [8] can be described thus: Visual cytotoxicity of […], median toxic concentration is evaluated by plaque reduction assay performed in HFF Cell line Hs 68. The data set is classed as cell-based. The following applies: human.
For data set [9], the system named is MRC5. Nature of the data set: Plaque reduction performed using the DHPG- resistant D16 strain of HCMV in MRC-5 cell line. The data set is classed as functional, cell-based. The settings on record: Homo sapiens. In a few lines:
(§1)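 Plaque reduction in MRC-5 cells, grown in MEM(E) with 10% FBS and passaged 1:2, infected with the DHPG-resistant D16 HCMV strain, a viral polymerase mutant. IC50 is the concentration reducing plaques by 50%, derived from a regression line of inhibition versus log concentration. Ganciclovir served as the positive control.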

A short description of data set [10]: Anti viral activity against MRC-5 cells (concentration required to reduce the log phase cell growth by 50%). It counts as cell-based, MRC5. The following applies: human, read-out: TC50 (the source's name). In outline:
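Growing MRC-5 cells; growth inhibition measured with the CellTiter 96 aqueous proliferation assay. TC50 is the concentration reducing log-phase cell growth by 50%.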

Data set [11] in a line: Visual cytotoxicity of stationary MRC-5 cells, median toxic concentration is evaluated by plaque reduction assay performed in DHPG- resistant D16 strain of HCMV. The data set is classed as cell-based, MRC5. The settings on record: human, read-out: TC50 (the source's name). In outline: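 Uninfected stationary MRC-5 cells were scored by eye for cytotoxicity, from 0 (none visible at 20-fold magnification) to 4 (cell sheet nearly destroyed). The value is the median toxic concentration.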

A short description of data set [12]: Anti viral activity against Vero cells (concentration required to reduce the log phase cell growth by 50%). It counts as cell-based. The settings on record: chlorocebus sabaeus, read-out: TC50 (the source's name). In outline:
(§2)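 Log-phase Vero cells, 5000 cells per assay, exposed to compound for 4 days in quadruplicate. Growth measured by tetrazolium-based (CellTiter 96 aqueous) proliferation read-out; averaged data used to calculate TC50, the concentration reducing cell growth by 50%.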

Data set [13] in a line: Visual cytotoxicity of stationary HFF Cell line Hs68, median toxic concentration is evaluated by anti HCMV plaque reduction assay performed in HFF Cell line Hs 68. It counts as cell-based. The settings on record: human, read-out: TC50 (the source's name). In outline:
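Stationary uninfected HFF Hs68 cells scored visually for cytotoxicity from 0 (none at 20-fold magnification) to 4 (cell sheet nearly destroyed); median toxic concentration reported.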

Data set [14] can be described thus: Visual cytotoxicity of […], median toxic concentration is evaluated by anti HCMV plaque reduction assay performed in HFF Cell line Hs 68. The data set is classed as cell-based. The following applies: human, read-out: TC50 (the source's name).
In data set [15] the test system is HFF. Nature of the data set: Anti HCMV(human cytomegalovirus) activity in HFF cell line Hs 68 infected with […] strain of HCMV(plaque reduction assay). The data set is classed as functional, cell-based. In outline:
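HCMV AD169 plaque reduction in diploid human foreskin fibroblast line Hs68, grown in MEM(E) with 10% FBS and passaged 1:2. IC50 is the concentration cutting plaque number by 50%, calculated by linear regression of inhibition against log drug concentration. Values are averages of three or more experiments. Ganciclovir was the positive control.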

In data set [16] the test system is HFF. Nature of the data set: Anti HCMV(human cytomegalovirus) activity in MRC-5 cells infected with DHPG-resistant D16 strain of HCMV(plaque reduction assay). The data set is classed as functional, cell-based. In outline:
as §1

Data set [17] can be described thus: Anti viral activity against vero cells (concentration required to reduce the log phase cell growth by 50%). It counts as cell-based. The following applies: chlorocebus sabaeus, read-out: TC50 (the source's name). In a few lines: as §2

With `Nc1nc(N)c2ccn(C3OC(CO)CC3F)c2n1` (stereo unspecified), the GI50 in data set [1] came to 149 µg/mL (≈ 558 µM). The IC50 in data set [2] was over 100 µg/mL; in data set [4], over 100 µg/mL; in data set [5] it was over 100 µg/mL; in data set [6], over 30 µg/mL. In data set [3], the CC50 was over 100 µg/mL.

`Nc1nc(Cl)c2ccn([C@@H]3O[C@H](CO)[C@@H](O)[C@@H]3F)c2n1`: the IC50 in [2] is over 100 µg/mL. The CC50 in [3] worked out at 32 µg/mL (≈ 106 µM).

In turn, `NC1=NC(=S)C2C=CN([C@@H]3O[C@H](CO)[C@@H](O)[C@@H]3F)C2=N1` (stereo partly specified) came in with an IC50 in [2] of over 50 µg/mL. The CC50 in [3] was over 50 µg/mL.

`COc1nc(N)nc2c1ccn2[C@@H]1O[C@H](CO)[C@@H](O)[C@@H]1F` yielded an IC50 in [2] of over 100 µg/mL. Moreover, the CC50 in [3] is over 100 µg/mL.

Consider `Nc1nc(N)c2ccn([C@@H]3O[C@H](CO)[C@@H](O)[C@@H]3F)c2n1`, for which the GI50 in data set [1] was 630 µg/mL (≈ 2220 µM); in data set [10], 11.4 µg/mL (≈ 40.2 µM). For the same compound, the IC50 worked out at 3.4 µg/mL (≈ 12 µM) in [7]; 3.7 µg/mL (≈ 13.1 µM) in [2]; 11 µg/mL (≈ 38.8 µM) in [9]; 4.1 µg/mL (≈ 14.5 µM) in data set [4]; 6.3 µg/mL (≈ 22.2 µM) in data set [5]; 0.7 µg/mL (≈ 2.47 µM) in data set [6]. The CC50 in data set [8] was over 1000 µg/mL; in [3], over 100 µg/mL; in data set [11] it was over 100 µg/mL; in [12] it was 53 µg/mL (≈ 187 µM).

For `NSc1nc(N)nc2c1ccn2[C@@H]1O[C@H](CO)[C@@H](O)[C@@H]1F`, in data set [2], the IC50 is over 100 µg/mL. The CC50 in [3] was over 100 µg/mL.

Take `Nc1ncc2ccn([C@@H]3O[C@H](CO)[C@@H](O)C3F)c2n1` (stereo partly specified): the IC50 in data set [2] amounted to 16 µg/mL (≈ 59.6 µM). The CC50 in data set [3] was over 100 µg/mL.

For the compound `Nc1nc([SeH])c2ccn([C@@H]3O[C@H](CO)[C@@H](O)[C@@H]3F)c2n1`, the half-maximal inhibitory concentration (IC50) in data set [2] turned out to be 10 µg/mL (≈ 28.8 µM). Also, the CC50 in data set [3] was 178 µg/mL (≈ 513 µM).

For the compound `Nc1nc2c(ccn2[C@@H]2O[C@H](CO)[C@@H](O)[C@@H]2F)c(=O)[nH]1`, the GI50 in [1] was over 100 µg/mL. Also, the half-inhibitory concentration (IC50) in data set [2] is 51 µg/mL (≈ 179 µM); in data set [6], 60 µg/mL (≈ 211 µM). Further, in data set [3], the CC50 is over 100 µg/mL.

As to `Nc1ncc2c(n1)N([C@@H]1O[C@H](CO)[C@@H](O)[C@@H]1F)CC2`, in data set [2], the IC50 is over 100 µg/mL. For the same compound, the CC50 in data set [3] is 32 µg/mL (≈ 118 µM).

With `Nc1nc2c(ncn2COC(CO)CO)c(=O)[nH]1` [GANCICLOVIR], the CC50 in data set [13] is over 1000 µg/mL; in [14] it was over 1000 µg/mL; in data set [3], over 1000 µg/mL; in data set [17], 270 µg/mL (≈ 1060 µM). The IC50 in data set [15] was 4.4 µg/mL (≈ 17.2 µM); in data set [16], 52 µg/mL (≈ 204 µM); in [2], 3.2 µg/mL (≈ 12.5 µM). Besides, the GI50 in [10] was over 500 µg/mL.

As for `Nc1ccn([C@H]2CC[C@@H](CO)O2)c(=O)n1` [ZALCITABINE], the GI50 in data set [1] turned out to be 64 µg/mL (≈ 303 µM). This compound displayed an IC50 in [6] of 2.1 µg/mL (≈ 9.94 µM).

One may read the IC50 as the point on the concentration scale where inhibition reaches its midpoint. High values mean a need for much substance, low ones inhibition by little substance.
